Experimental data taken from paper PMC5388221 (Drug Design, Development and Therapy, 2017).
Like-named read-outs stand apart in the source and are kept apart here.

Experiments:
[1] = tested on: intracellular amastigotes of T. cruzi (Y strain); experiment: Effect against intracellular parasites in infected cardiac cell cultures; assay type: cell-based, Trypanosoma cruzi; details: for SI (LC50/EC50), intracellular amastigotes: LC50 on cardiac cells at 48 h, 48 h/37°C
Procedure, shortened: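 T. cruzi Y strain infects primary embryonic Swiss mouse cardiac cells (parasite:host 10:1, 24 h), which are then washed. Cells are exposed to test compound (0.043–3.5 µM) for 48 h at 37°C in 5% CO2, then Bouin-fixed and Giemsa-stained. Infective index is % infected cells × mean parasites per infected cell; EC50 is 50% index reduction versus untreated. SI = 48 h MTT LC50 (uninfected cells)/EC50.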

[2] = tested on: bloodstream trypomastigotes (BTs) of T. cruzi (Y strain); experiment: Trypanocidal assay against bloodstream trypomastigotes; assay type: cell-based, Trypanosoma cruzi; details: for SI (LC50/EC50), BTs: LC50 on cardiac cells at 24 h, BTs 24 h/37°C; for EC50: read-out: EC50 (µM), BTs
Procedure, shortened: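 Bloodstream trypomastigotes come from Swiss mice at peak parasitemia. They are incubated at 5×10^6/mL in RPMI 1640 plus 10% fetal bovine serum with serial dilutions of test compound (0.001–10.6 µM) for 24 h at 37°C. Motile live parasites are counted by light microscopy in a Neubauer chamber; EC50 is a 50% drop versus untreated. SI = 24 h MTT LC50 on uninfected mouse cardiac cells/EC50.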

[3] = tested on: intracellular amastigotes of T. cruzi (Y strain); details: read-out: EC50, infection of T. cruzi-infected CCs; after 48 h of treatment; cited from earlier work
[4] = fast plasmatic clearance profile; cited from earlier work

Compound | SI (LC50/EC50), intracellular amastigotes [1] | SI (LC50/EC50), BTs [2] | EC50 ([2]; 24 h/37°C, Y strain) [µM] | EC50 [3] [nM] | EC50 ([1]; Trypanosoma cruzi, 48 h, read-out: EC50 (µM), intracellular amastigotes) [µM] | EC50 ([2]; Trypanosoma cruzi, 24 h) [µM] | Half-life [4] [h]
2,5-Bis[2-(2,2,2-trifluoroethoxy)-4-(2-pyridylimino)aminophenyl]furan [DB1959] | 1.6 | 45 | 0.078 ± 0.01 |  |  |  | 
CC(C)Oc1cc(NC(=N)c2ccccn2)ccc1-c1ccc(-c2ccc(NC(=N)c3ccccn3)cc2OC(C)C)s1 [DB1867, reference compound] |  |  |  | 58 |  |  | 
O=C(Cn1ccnc1[N+](=O)[O-])NCc1ccccc1 [Bz, benznidazole, reference compound] | >360 | >77 |  |  | 3.7 ± 1.72 | 12.9 ± 1.93 | 
CC1CS(=O)(=O)CCN1/N=C/c1ccc([N+](=O)[O-])o1 (stereo not shown) [nifurtimox] |  |  |  |  |  |  | 3
2,5-Bis[2-isopropoxy-4-(2-pyridylimino) aminophenyl]thiophene [DB1957] | 6 | 17 | 0.068 ± 0.0014 |  |  |  | 
2,5-Bis[2-isobutoxy-4-(2-pyridylimino) aminophenyl]furan hydrochloride [DB1890B] | 9.7 | 760 | 0.014 ± 0.007 | 900 |  |  | 
